# Assay results as given in ChEMBL document CHEMBL1933017, “Synthesis and biological evaluation of some thiazolidinones as antimicrobial agents” (2012).
# Key:
# [1] = system: Proteus vulgaris; experiment: Antibacterial activity against Proteus vulgaris at 100 ug/disc after 24 hrs by disc diffusion method; format: functional; conditions: read-out: DIZ
# Method in brief: (§1)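 Paper disc diffusion on autoclaved Mueller-Hinton agar poured 5 mm deep. Agar was swab-inoculated with 10⁵ CFU/mL suspension (0.5 McFarland). Discs 6.25 mm across were soaked in compound solution in DMSO (3.12–100 µg/mL) and plates incubated 24 h at (37 ± 1) °C. Read-out was inhibition zone (mm). DMSO control disc; ciprofloxacin or ketoconazole reference, 100 µg/disc. Mean of three independent experiments.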
# [2] = system: Escherichia coli; experiment: Antibacterial activity against Escherichia coli at 100 ug/disc after 24 hrs by disc diffusion method; format: functional; conditions: read-out: DIZ; method in brief: as §1
# [3] = system: Staphylococcus aureus; experiment: Antibacterial activity against Staphylococcus aureus at 100 ug/disc after 24 hrs by disc diffusion method; format: functional; conditions: read-out: DIZ; method in brief: as §1
# [4] = system: Aspergillus niger; experiment: Antifungal activity against Aspergillus niger after 48 hrs by agar streak dilution method; format: functional
# Method in brief: (§2)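 Fungal MIC by agar streak dilution on Sabouraud dextrose agar, poured 4–5 mm deep. Compound from a DMSO stock (100 μg/mL) was incorporated at serial concentrations of 3.12–100 µg/mL. Plates were inoculated with about 10⁵ CFU/mL of suspension and incubated at (37 ± 1) °C for 48 h. Each value is the mean of three independent experiments.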
# [5] = system: Candida albicans; experiment: Antifungal activity against Candida albicans at 100 ug/disc after 24 hrs by disc diffusion method; format: functional; conditions: read-out: DIZ; method in brief: as §1
# [6] = system: Aspergillus fumigatus; experiment: Antifungal activity against Aspergillus fumigatus after 48 hrs by agar streak dilution method; format: functional; method in brief: as §2
# [7] = system: Staphylococcus aureus; experiment: Antibacterial activity against Staphylococcus aureus after 24 hrs by agar streak dilution method; format: functional
# Method in brief: (§3)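 MIC by agar streak dilution. Graded amounts of DMSO stock (100 μg/mL) were mixed into molten sterile nutrient agar and poured 4–5 mm deep. Serial concentrations spanned 3.12–100 µg/mL. Plates were inoculated with about 10⁵ CFU/mL of bacterial suspension and incubated at (37 ± 1) °C for 24 h. Each value is the mean of three independent experiments.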
# [8] = system: Aspergillus fumigatus; experiment: Antifungal activity against Aspergillus fumigatus at 100 ug/disc after 24 hrs by disc diffusion method; format: functional; conditions: read-out: DIZ; method in brief: as §1
# [9] = system: Aspergillus niger; experiment: Antifungal activity against Aspergillus niger at 100 ug/disc after 24 hrs by disc diffusion method; format: functional; conditions: read-out: DIZ; method in brief: as §1
# [10] = system: Klebsiella pneumoniae; experiment: Antibacterial activity against Klebsiella pneumoniae […] after 24 hrs by agar streak dilution method; format: functional
# [11] = system: Salmonella typhi; experiment: Antibacterial activity against Salmonella Typhi at 100 ug/disc after 24 hrs by disc diffusion method; format: functional, Salmonella enterica subsp. enterica serovar Typhi; conditions: Salmonella enterica, read-out: DIZ
# Method in brief: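 Paper disc diffusion on Mueller-Hinton agar poured 5 mm deep; 10⁵ CFU/mL suspension (0.5 McFarland) swabbed over surface. 6.25 mm filter paper discs soaked in compound in DMSO, incubated 24 h at (37 ± 1) °C; inhibition zone diameter in mm. DMSO disc as blank; ciprofloxacin 100 µg/disc as reference. Mean of three independent experiments.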
# [12] = system: Aspergillus clavatus; experiment: Antifungal activity against Aspergillus clavatus at 100 ug/disc after 24 hrs by disc diffusion method; format: functional; conditions: read-out: DIZ; method in brief: as §1
# [13] = system: Proteus vulgaris; experiment: Antibacterial activity against Proteus vulgaris after 24 hrs by agar streak dilution method; format: functional; method in brief: as §3
# [14] = system: Salmonella typhi; experiment: Antibacterial activity against Salmonella Typhi after 24 hrs by agar streak dilution method; format: functional, Salmonella enterica subsp. enterica serovar Typhi; conditions: Salmonella enterica
# Method in brief: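 Agar streak dilution: DMSO stock (100 µg/mL) graded into molten sterile nutrient agar, poured 4–5 mm deep and solidified. Plates carry serial dilutions spanning 3.12–100 µg/mL. Applied ~10⁵ CFU/mL suspension, then incubated 24 h at (37 ± 1) °C. MIC read as the lowest inhibitory concentration; each value is the mean of three independent experiments.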
# [15] = system: Pseudomonas aeruginosa; experiment: Antibacterial activity against Pseudomonas aeruginosa at 100 ug/disc after 24 hrs by disc diffusion method; format: functional; conditions: read-out: DIZ; method in brief: as §1
# [16] = system: Klebsiella pneumoniae; experiment: Antibacterial activity against Klebsiella pneumoniae at 100 ug/disc after 24 hrs by disc diffusion method; format: functional; conditions: read-out: DIZ; method in brief: as §1
# [17] = system: Pseudomonas aeruginosa; experiment: Antibacterial activity against Pseudomonas aeruginosa […] after 24 hrs by agar streak dilution method; format: functional
# [18] = system: Aspergillus clavatus; experiment: Antifungal activity against Aspergillus clavatus after 48 hrs by agar streak dilution method; format: functional; method in brief: as §2
# [19] = system: Bacillus cereus; experiment: Antibacterial activity against Bacillus cereus at 100 ug/disc after 24 hrs by disc diffusion method; format: functional; conditions: read-out: DIZ; method in brief: as §1
# [20] = system: Escherichia coli; experiment: Antibacterial activity against Escherichia coli after 24 hrs by agar streak dilution method; format: functional; method in brief: as §3
# [21] = system: Shigella flexneri; experiment: Antibacterial activity against Shigella flexneri at 100 ug/disc after 24 hrs by disc diffusion method; format: functional; conditions: read-out: DIZ; method in brief: as §1
# [22] = system: Bacillus cereus; experiment: Antibacterial activity against Bacillus cereus after 24 hrs by agar streak dilution method; format: functional; method in brief: as §3
# [23] = system: Shigella flexneri; experiment: Antibacterial activity against Shigella flexneri after 24 hrs by agar streak dilution method; format: functional; method in brief: as §3
# [24] = system: Candida albicans; experiment: Antifungal activity against Candida albicans after 48 hrs by agar streak dilution method; format: functional; method in brief: as §2
Structure (SMILES),zone of inhibition at 100 µg/disc [1] [mm],zone of inhibition at 100 µg/disc [2] [mm],zone of inhibition at 100 µg/disc [3] [mm],MIC [4] [µg/mL],zone of inhibition at 100 µg/disc [5] [mm],MIC [6] [µg/mL],MIC [7] [µg/mL],zone of inhibition at 100 µg/disc [8] [mm],zone of inhibition at 100 µg/disc [9] [mm],MIC [10] [µg/mL],zone of inhibition at 100 µg/disc [11] [mm],zone of inhibition at 100 µg/disc [12] [mm],MIC [13] [µg/mL],MIC [14] [µg/mL],zone of inhibition at 100 µg/disc [15] [mm],zone of inhibition at 100 µg/disc [16] [mm],MIC [17] [µg/mL],MIC [18] [µg/mL],zone of inhibition at 100 µg/disc [19] [mm],MIC [20] [µg/mL],other results
CCN1CCN(CC2SC(c3ccc([N+](=O)[O-])cc3)N(c3ccc(Nc4nc(Oc5cc(=O)n(C)c6ccccc56)nc(N(C)C)n4)cc3)C2=O)CC1 (configuration not stated),25,24,22,50,17,100,50,20,23,50,22,21,50,100,18,23,100,100,22,100,zone of inhibition at 100 µg/disc [21]: 22 mm; MIC [22]: 50 µg/mL; MIC [23]: 50 µg/mL; MIC [24]: 100 µg/mL
CCN1CCN(CC2SC(c3ccccc3[N+](=O)[O-])N(c3ccc(Nc4nc(Oc5cc(=O)n(C)c6ccccc56)nc(N(C)C)n4)cc3)C2=O)CC1 (configuration not stated),17,14,13,100,19,100,100,13,< 10,100,15,15,100,100,16,15,100,100,17,100,zone of inhibition at 100 µg/disc [21]: 14 mm; MIC [22]: 50 µg/mL; MIC [23]: 100 µg/mL; MIC [24]: 100 µg/mL
CCN1CCN(CC2SC(c3ccc(O)cc3)N(c3ccc(Nc4nc(Oc5cc(=O)n(C)c6ccccc56)nc(N(C)C)n4)cc3)C2=O)CC1 (configuration not stated),16,16,23,100,19,50,25,21,18,50,17,21,100,50,14,19,100,100,20,50,zone of inhibition at 100 µg/disc [21]: 13 mm; MIC [22]: 50 µg/mL; MIC [23]: 100 µg/mL; MIC [24]: 100 µg/mL
CCN1CCN(CC2SC(c3ccc(Br)cc3)N(c3ccc(Nc4nc(Oc5cc(=O)n(C)c6ccccc56)nc(N(C)C)n4)cc3)C2=O)CC1 (configuration not stated),17,19,15,100,12,100,100,14,14,100,17,16,100,100,16,19,100,100,18,100,zone of inhibition at 100 µg/disc [21]: 15 mm; MIC [22]: 100 µg/mL; MIC [23]: 100 µg/mL; MIC [24]: 100 µg/mL
CCN1CCN(CC2SC(c3ccccc3Br)N(c3ccc(Nc4nc(Oc5cc(=O)n(C)c6ccccc56)nc(N(C)C)n4)cc3)C2=O)CC1 (configuration not stated),15,< 10,< 10,100,< 10,100,100,< 10,< 10,100,12,13,100,100,14,12,100,100,13,100,zone of inhibition at 100 µg/disc [21]: 11 mm; MIC [22]: 100 µg/mL; MIC [23]: 100 µg/mL; MIC [24]: 100 µg/mL
CCN1CCN(CC2SC(c3ccccc3C(=O)O)N(c3ccc(Nc4nc(Oc5cc(=O)n(C)c6ccccc56)nc(N(C)C)n4)cc3)C2=O)CC1 (configuration not stated),12,18,21,100,17,100,100,11,15,50,13,17,100,100,13,16,100,100,21,50,zone of inhibition at 100 µg/disc [21]: 15 mm; MIC [22]: 50 µg/mL; MIC [23]: 100 µg/mL; MIC [24]: 100 µg/mL
CCN1CCN(CC2SC(c3ccc(C(=O)O)cc3)N(c3ccc(Nc4nc(Oc5cc(=O)n(C)c6ccccc56)nc(N(C)C)n4)cc3)C2=O)CC1 (configuration not stated),25,27,26,25,25,50,25,20,27,12.5,22,23,12.5,50,22,26,25,50,23,6.25,zone of inhibition at 100 µg/disc [21]: 27 mm; MIC [22]: 12.5 µg/mL; MIC [23]: 6.25 µg/mL; MIC [24]: 100 µg/mL
CCN1CCN(CC2SC(c3ccc(OC)cc3)N(c3ccc(Nc4nc(Oc5cc(=O)n(C)c6ccccc56)nc(N(C)C)n4)cc3)C2=O)CC1 (configuration not stated),21,27,28,12.5,26,12.5,6.25,27,25,25,26,24,50,6.25,25,25,12.5,12.5,27,6.25,zone of inhibition at 100 µg/disc [21]: 26 mm; MIC [22]: 6.25 µg/mL; MIC [23]: 6.25 µg/mL; MIC [24]: 12.5 µg/mL
